Experiment [1] concerns the target T1, Toll-like receptor 9 (Mus musculus) (UniProt Q9EQU3).
T1 sequence (whole entry): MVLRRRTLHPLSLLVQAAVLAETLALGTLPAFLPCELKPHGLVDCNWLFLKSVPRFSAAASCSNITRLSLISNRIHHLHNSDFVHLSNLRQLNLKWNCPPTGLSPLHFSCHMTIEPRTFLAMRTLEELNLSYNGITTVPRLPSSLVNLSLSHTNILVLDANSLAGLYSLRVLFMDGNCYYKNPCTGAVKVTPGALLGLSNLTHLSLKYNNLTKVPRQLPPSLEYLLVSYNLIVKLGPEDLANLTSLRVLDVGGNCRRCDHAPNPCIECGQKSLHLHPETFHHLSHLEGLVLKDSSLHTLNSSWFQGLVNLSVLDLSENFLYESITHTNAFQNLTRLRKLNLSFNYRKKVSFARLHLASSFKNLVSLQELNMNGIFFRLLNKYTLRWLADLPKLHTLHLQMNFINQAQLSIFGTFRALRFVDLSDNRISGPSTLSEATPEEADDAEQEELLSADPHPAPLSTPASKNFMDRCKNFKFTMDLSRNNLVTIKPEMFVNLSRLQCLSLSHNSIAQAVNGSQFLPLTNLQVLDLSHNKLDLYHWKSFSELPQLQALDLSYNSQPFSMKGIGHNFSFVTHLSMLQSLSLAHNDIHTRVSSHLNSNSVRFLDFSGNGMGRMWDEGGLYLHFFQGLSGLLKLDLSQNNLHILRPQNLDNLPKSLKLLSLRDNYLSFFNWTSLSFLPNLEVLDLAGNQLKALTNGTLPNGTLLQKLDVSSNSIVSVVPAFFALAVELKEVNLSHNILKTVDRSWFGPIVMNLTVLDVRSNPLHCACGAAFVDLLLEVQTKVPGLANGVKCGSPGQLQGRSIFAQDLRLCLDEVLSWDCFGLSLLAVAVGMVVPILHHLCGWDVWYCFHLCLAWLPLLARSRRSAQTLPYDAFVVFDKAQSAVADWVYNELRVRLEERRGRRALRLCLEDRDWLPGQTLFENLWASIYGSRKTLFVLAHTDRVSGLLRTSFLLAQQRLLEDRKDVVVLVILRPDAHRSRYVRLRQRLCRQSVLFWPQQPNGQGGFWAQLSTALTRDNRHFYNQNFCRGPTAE
Put plainly: Inhibition of TLR9 in BALB/c mouse BMDM assessed as downregulation of CpG-stimulated IL-6 level at 5 ug/ml preincubated for 18 hrs followed by CpG challenge measured after 24 hrs by ELISA relative to control. The method in brief:
(§1)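 BALB/c male bone marrow macrophages were differentiated 7 days with L929 supernatant (≥99% CD11b+/F4/80+). Cells were plated at 2 × 10^5/well in triplicate, rested overnight, and given compounds at 5 μg/mL for 18 h. They were then stimulated with 100 ng/mL S. minnesota LPS, 10 ng/mL Pam3CSK4 (BLP) or 0.01 μM CpG for 24 h. Supernatant IL-12p40 and IL-6 were measured by ELISA (sensitivity 16 pg/mL).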
On the technique in general: An ELISA detects its analyte on a solid surface through an enzyme-linked reagent.

The target of experiment [2] is T1, Toll-like receptor 9 (Mus musculus). The experiment is described as follows: Inhibition of TLR9 in BALB/c mouse BMDM assessed as downregulation of CpG-stimulated IL-12p40 level at 5 ug/ml preincubated for 18 hrs followed by CpG challenge measured after 24 hrs by ELISA relative to control. The method in brief:
as §1

Experiment [3] has as its target T2, Toll-like receptor 4 (Mus musculus) (UniProt Q9QUK6).
T2 sequence (whole entry): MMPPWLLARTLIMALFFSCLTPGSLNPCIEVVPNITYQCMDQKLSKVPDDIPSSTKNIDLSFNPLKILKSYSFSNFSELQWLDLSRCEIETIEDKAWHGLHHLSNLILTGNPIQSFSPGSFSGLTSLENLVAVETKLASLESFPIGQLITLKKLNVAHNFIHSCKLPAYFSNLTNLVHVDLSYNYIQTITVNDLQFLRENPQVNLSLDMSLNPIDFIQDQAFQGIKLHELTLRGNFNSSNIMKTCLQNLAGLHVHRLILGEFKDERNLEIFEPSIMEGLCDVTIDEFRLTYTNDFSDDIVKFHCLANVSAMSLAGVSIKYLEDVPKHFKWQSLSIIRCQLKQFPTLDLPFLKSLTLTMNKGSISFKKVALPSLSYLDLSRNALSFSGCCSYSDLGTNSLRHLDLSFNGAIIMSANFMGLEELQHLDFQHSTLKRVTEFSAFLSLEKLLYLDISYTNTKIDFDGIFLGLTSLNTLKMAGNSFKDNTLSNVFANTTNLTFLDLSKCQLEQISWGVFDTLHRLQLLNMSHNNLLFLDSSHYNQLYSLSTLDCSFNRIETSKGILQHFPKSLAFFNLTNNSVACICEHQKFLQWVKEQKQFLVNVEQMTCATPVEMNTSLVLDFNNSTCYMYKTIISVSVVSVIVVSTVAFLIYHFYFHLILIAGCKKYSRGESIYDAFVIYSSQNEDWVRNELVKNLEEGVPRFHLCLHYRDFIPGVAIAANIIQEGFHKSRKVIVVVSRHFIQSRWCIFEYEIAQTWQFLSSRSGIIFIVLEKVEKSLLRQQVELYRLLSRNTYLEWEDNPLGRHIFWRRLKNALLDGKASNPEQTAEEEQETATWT
Put plainly: Inhibition of TLR4 in BALB/c mouse BMDM assessed as downregulation of LPS-stimulated IL-12p40 level at 5 ug/ml preincubated for 18 hrs followed by LPS challenge measured after 24 hrs by ELISA relative to control. The method in brief:
as §1

Experiment [4] deals with T3, TLR2/TLR6 (Mus musculus) (UniProt Q9QUN7+Q9EPW9). The experiment is described as follows: Inhibition of TLR2/6 in BALB/c mouse BMDM assessed as downregulation of BLP-stimulated IL-6 level at 5 ug/ml preincubated for 18 hrs followed by BLP challenge measured after 24 hrs by ELISA relative to control. In kind it is protein-complex assay. The method in brief: as §1
Experiment [5] concerns the target T2, Toll-like receptor 4 (Mus musculus). Put plainly: Inhibition of TLR4 in BALB/c mouse BMDM assessed as downregulation of LPS-stimulated IL-6 level at 5 ug/ml preincubated for 18 hrs followed by LPS challenge measured after 24 hrs by ELISA relative to control. The method in brief:
as §1

For experiment [6], the target named is T3, TLR2/TLR6 (Mus musculus). Put plainly: Inhibition of TLR2/6 in BALB/c mouse BMDM assessed as downregulation of BLP-stimulated IL-12p40 level at 5 ug/ml preincubated for 18 hrs followed by BLP challenge measured after 24 hrs by ELISA relative to control. In kind it is protein-complex assay. Put shortly:
as §1

Calls of active or inactive are those of the source. The rule behind the calls is not given here.

The text below walks through data of ChEMBL document CHEMBL3108700, “Designing anti-inflammatory drugs from parasitic worms: a synthetic small molecule analogue of the Acanthocheilonema viteae product ES-62 prevents development of collagen-induced arthritis” (J Med Chem, 2013).

Consider `C[N+]1(CCS(=O)(=O)Cc2ccc(Br)cc2)CCCC1`, for which the inhibition entry (in experiment [1]; in experiment [2]; at TLR2/TLR6 (Mus musculus) [4]) was “inactive” throughout. In addition, the inhibition result (in experiment [3]; in experiment [5]; on TLR2/TLR6 (Mus musculus) [6]) was “Active” throughout.
With `O=S(=O)(CCN1CCOCC1)Nc1ccc(F)cc1`, the inhibition result (in experiment [1]; in experiment [2]; at TLR2/TLR6 (Mus musculus) [4]; in experiment [5]; at TLR2/TLR6 (Mus musculus) [6]) was “inactive” throughout. Further, the inhibition result in experiment [3] was “Active”.
As for `CN(C)CCCOP(=O)(O)Oc1ccc(NC(=O)OC(C)(C)C)cc1`, the inhibition result (in experiment [1]; in experiment [2]; in experiment [3]; at TLR2/TLR6 (Mus musculus) [4]; in experiment [5]; on TLR2/TLR6 (Mus musculus) [6]) was “inactive” in each case.
Regarding `Cc1ccc(CNS(=O)(=O)CCN2CCOCC2)cc1`, the inhibition entry (in experiment [1]; in experiment [2]; in experiment [3]; at TLR2/TLR6 (Mus musculus) [4]; in experiment [5]; at TLR2/TLR6 (Mus musculus) [6]) was “inactive” in each case.
In the case of `O=S(=O)(Cc1ccc2ccccc2c1)NCCN1CCCC1`, the inhibition result (in experiment [1]; in experiment [2]; in experiment [3]; in experiment [5]; at TLR2/TLR6 (Mus musculus) [6]) was “inactive” each time. Moreover, the inhibition result on TLR2/TLR6 (Mus musculus) [4] is “Active”.
As for `CN(C)CCS(=O)(=O)NCc1ccccc1`, the inhibition result (in experiment [1]; in experiment [2]; in experiment [3]; at TLR2/TLR6 (Mus musculus) [4]; in experiment [5]; at TLR2/TLR6 (Mus musculus) [6]) was “inactive” each time.
As for `CN(C)CCS(=O)(=O)NCc1ccc(F)cc1`, the inhibition result (in experiment [1]; in experiment [3]; at TLR2/TLR6 (Mus musculus) [4]; in experiment [5]; at TLR2/TLR6 (Mus musculus) [6]) was “inactive” throughout. In addition, the inhibition entry in experiment [2] is “Active”.
Turning to `CN(C)CCNS(=O)(=O)Cc1ccc(/C=C/c2ccccc2)cc1`, the inhibition result (in experiment [1]; in experiment [2]; in experiment [3]; at TLR2/TLR6 (Mus musculus) [4]; in experiment [5]) was “inactive” throughout. Moreover, the inhibition entry on TLR2/TLR6 (Mus musculus) [6] was “Active”.
`Cc1ccc(CS(=O)(=O)CCC[N+]2(C)CCCC2)cc1`: the inhibition result (in experiment [1]; in experiment [2]; in experiment [3]; at TLR2/TLR6 (Mus musculus) [4]; in experiment [5]; at TLR2/TLR6 (Mus musculus) [6]) was “inactive” each time.
On to `O=S(=O)(CCN1CCOCC1)Cc1ccc(F)cc1`, for which the inhibition entry (in experiment [1]; in experiment [2]; in experiment [3]; at TLR2/TLR6 (Mus musculus) [4]; at TLR2/TLR6 (Mus musculus) [6]) was “inactive” in each case. The inhibition result in experiment [5] is “Active”.
Consider `Cc1ccc(CS(=O)(=O)NCCCN(C)C)cc1`, for which the inhibition entry (in experiment [1]; in experiment [2]; in experiment [3]; on TLR2/TLR6 (Mus musculus) [4]; in experiment [5]; on TLR2/TLR6 (Mus musculus) [6]) was “inactive” throughout.
Take `CC[C@@H](C)NCCS(=O)(=O)Cc1ccc(Br)cc1`: the inhibition entry (in experiment [1]; in experiment [2]; in experiment [3]; at TLR2/TLR6 (Mus musculus) [4]; in experiment [5]; at TLR2/TLR6 (Mus musculus) [6]) was “inactive” each time.
